Measurements from ChEMBL document CHEMBL5724801, “EUbOPEN Chemogenomics Library - Multiplex” (2024).
“And” between values parts separate entries of the source, which are not always exact repeats. Equal entries are not always repeated.

Test system: Fibroblast
Assay: Multiplex assay against human fibroblast
Assay type: toxicity, cell-based
Summary of the method: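 With compound added, live cells were imaged on a CQ1 microscope at 37°C and 5% CO2; staining with Hoechst33342, BioTracker Green Microtubule Cytoskeleton Dye, MitoTracker Red and Annexin V Alexa Fluor 680 had been done at seeding. The CellPathfinder machine-learning gating scheme split cells into Hoechst high-intensity objects or normal cells, normal cells into healthy, pyknosed or fragmented nuclei, and pyknosed cells into mitotic or apoptotic. The tubulin, mitochondrial-mass and membrane-permeability phenotypes are per cents of healthy-nucleus cells.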

[1] = 12 h, 1 µM, compound concentration 1 uM
[2] = 12 h, 10 µM, compound concentration 10 uM
[3] = 24 h, 1 µM, compound concentration 1 uM
[4] = 24 h, 10 µM, compound concentration 10 uM
[5] = 48 h, 1 µM, compound concentration 1 uM
[6] = 48 h, 10 µM, compound concentration 10 uM

Question: What does the source list for CC[C@@H](C)Nc1nc(C)nc2c(-c3ccc(OC)nc3C)c(C)nn12 [PEXACERFONT]?
Answer: Population Apoptotic (%) [1]: 40% and 25%; Population Fragmented Nuclei (%) [1]: 12% and 32%; Population Healthy Nuclei (%) [1]: 66% and 44%; Population Hoechst High Intensity Objects (%) [1]: 1% and 2%; Population Mitochondria Different-Phenotype (%) [1]: 4%; Population Mitotic Cells (%) [1]: 60% and 75%; Population Normal (%) [1]: 98% and 97%; Population Pyknosed Nuclei (%) [1]: 20% and 24%; Population Tubulin-Different-Phenotype (%) [1]: 35% and 65%; Total Cell Count [1]: 147 and 103; Population Apoptotic (%) [2]: 43% and 38%; Population Fragmented Nuclei (%) [2]: 15% and 21%; Population Healthy Nuclei (%) [2]: 55% and 40%; Population Hoechst High Intensity Objects (%) [2]: 2% and 8%; Population Membrane Permeable-Phenotype (%) [2]: 0% and 7%; Population Mitochondria Different-Phenotype (%) [2]: 19% and 9%; Population Mitotic Cells (%) [2]: 56% and 61%; Population Normal (%) [2]: 97% and 91%; Population Pyknosed Nuclei (%) [2]: 29% and 38%; Population Tubulin-Different-Phenotype (%) [2]: 62% and 68%; Total Cell Count [2]: 143 and 147; Population Apoptotic (%) [3]: 52% and 47%; Population Fragmented Nuclei (%) [3]: 16% and 35%; Population Healthy Nuclei (%) [3]: 70% and 42%; Population Hoechst High Intensity Objects (%) [3]: 1% and 3%; Population Membrane Permeable-Phenotype (%) [3]: 0% and 20%; Population Mitochondria Different-Phenotype (%) [3]: 3% and 2%; Population Mitotic Cells (%) [3]: 47% and 52%; Population Normal (%) [3]: 98% and 96%; Population Pyknosed Nuclei (%) [3]: 13% and 22%; Population Tubulin-Different-Phenotype (%) [3]: 38% and 61%; Total Cell Count [3]: 157 and 108; Population Apoptotic (%) [4]: 37% and 38%; Population Fragmented Nuclei (%) [4]: 16% and 18%; Population Healthy Nuclei (%) [4]: 56% and 47%; Population Hoechst High Intensity Objects (%) [4]: 1% and 7%; Population Mitochondria Different-Phenotype (%) [4]: 10% and 6%; Population Mitotic Cells (%) [4]: 62% and 61%; Population Normal (%) [4]: 98% and 92%; Population Pyknosed Nuclei (%) [4]: 27% and 33%; Population Tubulin-Different-Phenotype (%) [4]: 68% and 76%; Total Cell Count [4]: 139 and 143; Population Apoptotic (%) [5]: 54% and 25%; Population Fragmented Nuclei (%) [5]: 15% and 40%; Population Healthy Nuclei (%) [5]: 69% and 45%; Population Hoechst High Intensity Objects (%) [5]: 8% and 1%; Population Mitochondria Different-Phenotype (%) [5]: 0% and 4%; Population Mitotic Cells (%) [5]: 45% and 75%; Population Normal (%) [5]: 91% and 98%; Population Pyknosed Nuclei (%) [5]: 15% and 14%; Population Tubulin-Different-Phenotype (%) [5]: 30% and 52%; Total Cell Count [5]: 160 and 113; Population Apoptotic (%) [6]: 87% and 52%; Population Fragmented Nuclei (%) [6]: 23% and 32%; Population Healthy Nuclei (%) [6]: 53% and 50%; Population Hoechst High Intensity Objects (%) [6]: 3% and 4%; Population Membrane Permeable-Phenotype (%) [6]: 0% and 12%; Population Mitochondria Different-Phenotype (%) [6]: 14% and 9%; Population Normal (%) [6]: 96% and 95%; Population Pyknosed Nuclei (%) [6]: 22% and 16%; Population Tubulin-Different-Phenotype (%) [6]: 62% and 76%; Total Cell Count [6]: 144 and 134

Question: What does the source list for COc1cc2nc(N3CCN(C(=O)c4ccco4)CC3)nc(N)c2cc1OC.Cl [PRAZOSIN HYDROCHLORIDE]?
Answer: Population Apoptotic (%) [1]: 38% and 49%; Population Fragmented Nuclei (%) [1]: 22% and 20%; Population Healthy Nuclei (%) [1]: 57% and 52%; Population Hoechst High Intensity Objects (%) [1]: 1% and 4%; Population Membrane Permeable-Phenotype (%) [1]: 1% and 5%; Population Mitochondria Different-Phenotype (%) [1]: 1% and 7%; Population Mitotic Cells (%) [1]: 61% and 50%; Population Normal (%) [1]: 98% and 95%; Population Pyknosed Nuclei (%) [1]: 19% and 27%; Population Tubulin-Different-Phenotype (%) [1]: 26% and 46%; Total Cell Count [1]: 174 and 194; Population Apoptotic (%) [2]: 44% and 31%; Population Fragmented Nuclei (%) [2]: 23% and 35%; Population Healthy Nuclei (%) [2]: 64% and 42%; Population Hoechst High Intensity Objects (%) [2]: 1% and 5%; Population Membrane Permeable-Phenotype (%) [2]: 0% and 9%; Population Mitochondria Different-Phenotype (%) [2]: 7% and 3%; Population Mitotic Cells (%) [2]: 56% and 68%; Population Normal (%) [2]: 98% and 94%; Population Pyknosed Nuclei (%) [2]: 12% and 21%; Population Tubulin-Different-Phenotype (%) [2]: 49% and 65%; Total Cell Count [2]: 198 and 155; Population Apoptotic (%) [3]: 50% and 45%; Population Fragmented Nuclei (%) [3]: 20%; Population Healthy Nuclei (%) [3]: 63% and 57%; Population Hoechst High Intensity Objects (%) [3]: 2% and 7%; Population Membrane Permeable-Phenotype (%) [3]: 0% and 12%; Population Mitochondria Different-Phenotype (%) [3]: 2% and 3%; Population Mitotic Cells (%) [3]: 50% and 54%; Population Normal (%) [3]: 97% and 92%; Population Pyknosed Nuclei (%) [3]: 15% and 21%; Population Tubulin-Different-Phenotype (%) [3]: 28% and 58%; Total Cell Count [3]: 181 and 185; Population Apoptotic (%) [4]: 46% and 61%; Population Fragmented Nuclei (%) [4]: 23% and 35%; Population Healthy Nuclei (%) [4]: 69% and 49%; Population Hoechst High Intensity Objects (%) [4]: 3% and 7%; Population Membrane Permeable-Phenotype (%) [4]: 0% and 10%; Population Mitochondria Different-Phenotype (%) [4]: 6% and 11%; Population Mitotic Cells (%) [4]: 53% and 38%; Population Normal (%) [4]: 96% and 92%; Population Pyknosed Nuclei (%) [4]: 6% and 15%; Population Tubulin-Different-Phenotype (%) [4]: 45% and 73%; Total Cell Count [4]: 201 and 152; Population Apoptotic (%) [5]: 52% and 66%; Population Fragmented Nuclei (%) [5]: 24% and 29%; Population Healthy Nuclei (%) [5]: 62% and 56%; Population Hoechst High Intensity Objects (%) [5]: 3%; Population Membrane Permeable-Phenotype (%) [5]: 0% and 8%; Population Mitochondria Different-Phenotype (%) [5]: 1% and 6%; Population Mitotic Cells (%) [5]: 47% and 33%; Population Normal (%) [5]: 96%; Population Pyknosed Nuclei (%) [5]: 13% and 14%; Population Tubulin-Different-Phenotype (%) [5]: 22% and 57%; Total Cell Count [5]: 182 and 197; Population Apoptotic (%) [6]: 66% and 46%; Population Fragmented Nuclei (%) [6]: 25% and 42%; Population Healthy Nuclei (%) [6]: 68% and 49%; Population Hoechst High Intensity Objects (%) [6]: 1% and 5%; Population Membrane Permeable-Phenotype (%) [6]: 0% and 5%; Population Mitochondria Different-Phenotype (%) [6]: 4% and 5%; Population Mitotic Cells (%) [6]: 33% and 53%; Population Normal (%) [6]: 98% and 94%; Population Pyknosed Nuclei (%) [6]: 6% and 8%; Population Tubulin-Different-Phenotype (%) [6]: 32% and 48%; Total Cell Count [6]: 201 and 170

Question: What does the source list for CC(C)(C)c1cc(NC(=O)Nc2ccc(-c3cn4c(n3)sc3cc(OCCN5CCOCC5)ccc34)cc2)no1 [QUIZARTINIB]?
Answer: Population Apoptotic (%) [1]: 42% and 41%; Population Fragmented Nuclei (%) [1]: 16% and 24%; Population Healthy Nuclei (%) [1]: 65% and 52%; Population Hoechst High Intensity Objects (%) [1]: 2%; Population Membrane Permeable-Phenotype (%) [1]: 0% and 1%; Population Mitochondria Different-Phenotype (%) [1]: 7% and 5%; Population Mitotic Cells (%) [1]: 57% and 58%; Population Normal (%) [1]: 97%; Population Pyknosed Nuclei (%) [1]: 17% and 23%; Population Tubulin-Different-Phenotype (%) [1]: 31% and 41%; Total Cell Count [1]: 150 and 137; Population Apoptotic (%) [2]: 43% and 48%; Population Fragmented Nuclei (%) [2]: 34% and 35%; Population Healthy Nuclei (%) [2]: 56% and 45%; Population Hoechst High Intensity Objects (%) [2]: 3% and 5%; Population Membrane Permeable-Phenotype (%) [2]: 0% and 5%; Population Mitochondria Different-Phenotype (%) [2]: 10% and 5%; Population Mitotic Cells (%) [2]: 56% and 51%; Population Normal (%) [2]: 96% and 94%; Population Pyknosed Nuclei (%) [2]: 8% and 18%; Population Tubulin-Different-Phenotype (%) [2]: 75% and 70%; Total Cell Count [2]: 190 and 162; Population Apoptotic (%) [3]: 58% and 42%; Population Fragmented Nuclei (%) [3]: 14% and 25%; Population Healthy Nuclei (%) [3]: 72% and 61%; Population Hoechst High Intensity Objects (%) [3]: 1% and 3%; Population Membrane Permeable-Phenotype (%) [3]: 0% and 2%; Population Mitochondria Different-Phenotype (%) [3]: 6%; Population Mitotic Cells (%) [3]: 41% and 57%; Population Normal (%) [3]: 98% and 96%; Population Pyknosed Nuclei (%) [3]: 12% and 13%; Population Tubulin-Different-Phenotype (%) [3]: 32% and 44%; Total Cell Count [3]: 137 and 152; Population Apoptotic (%) [4]: 75% and 39%; Population Fragmented Nuclei (%) [4]: 33% and 40%; Population Healthy Nuclei (%) [4]: 57% and 46%; Population Hoechst High Intensity Objects (%) [4]: 1% and 4%; Population Membrane Permeable-Phenotype (%) [4]: 0% and 1%; Population Mitochondria Different-Phenotype (%) [4]: 21% and 10%; Population Mitotic Cells (%) [4]: 25% and 60%; Population Normal (%) [4]: 98% and 95%; Population Pyknosed Nuclei (%) [4]: 8% and 13%; Population Tubulin-Different-Phenotype (%) [4]: 71% and 70%; Total Cell Count [4]: 190 and 179; Population Apoptotic (%) [5]: 75% and 42%; Population Fragmented Nuclei (%) [5]: 19% and 30%; Population Healthy Nuclei (%) [5]: 71% and 60%; Population Hoechst High Intensity Objects (%) [5]: 8% and 3%; Population Membrane Permeable-Phenotype (%) [5]: 0% and 1%; Population Mitochondria Different-Phenotype (%) [5]: 5% and 8%; Population Mitotic Cells (%) [5]: 25% and 57%; Population Normal (%) [5]: 91% and 96%; Population Pyknosed Nuclei (%) [5]: 9%; Population Tubulin-Different-Phenotype (%) [5]: 38% and 34%; Total Cell Count [5]: 145 and 158; Population Apoptotic (%) [6]: 79% and 60%; Population Fragmented Nuclei (%) [6]: 30% and 44%; Population Healthy Nuclei (%) [6]: 56% and 50%; Population Hoechst High Intensity Objects (%) [6]: 7% and 3%; Population Membrane Permeable-Phenotype (%) [6]: 0% and 2%; Population Mitotic Cells (%) [6]: 20% and 40%; Population Normal (%) [6]: 92% and 96%; Population Pyknosed Nuclei (%) [6]: 13% and 5%; Population Tubulin-Different-Phenotype (%) [6]: 74% and 59%; Total Cell Count [6]: 195
